From ChEMBL document CHEMBL1914326, “Synthesis and anticonvulsant properties of new acetamide derivatives of phthalimide, and its saturated cyclohexane and norbornene analogs” (Eur J Med Chem, 2011)
The source made the active and inactive calls. The rule behind the calls is not given here.

What was measured:
Rattus norvegicus [1] = test: Anticonvulsant activity in Sprague-Dawley albino rat assessed as protection against maximal electroshock at 30 mg/kg, po after 2 hrs; format: functional
How it was run: (§1)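 Male Sprague-Dawley rats in groups of four received 30 mg/kg p.o. as a suspension in 0.5% methylcellulose/water. Maximal electroshock seizure protection was scored at 0.25, 0.5, 1, 2 and 4 h and reported as rats protected/rats tested.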

Mus musculus [2] = test: Anticonvulsant activity in CF1 albino mouse assessed as protection against maximal electroshock at 100 mg/kg, ip after 0.25 hrs; format: functional, organism-based; set-up: dose 100 mg/kg
How it was run: (§2)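 Male albino CF-1 mice in groups of eight received i.p. doses of 30, 100 and 300 mg/kg, suspended in 0.5% methylcellulose/water. Maximal electroshock seizures were tested at 0.5 and 4 h, with one additional 0.25 h reading at 100 mg/kg. The minimum dose giving protection was recorded. A dash means no activity at 300 mg/kg.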

Mus musculus [3] = test: Neurotoxicity in CF1 albino mouse assessed as motor impairment at 300 mg/kg, ip after 4 hrs by rotarod test; format: toxicity, organism-based; set-up: dose 300 mg/kg, route intraperitoneal; conditions: in vivo
How it was run: (§3)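 Acute neurotoxicity was scored on the minimal motor impairment rotorod test in male CF-1 mice. Animals in groups of eight were dosed i.p. at 30, 100 or 300 mg/kg in 0.5% methylcellulose/water and examined at 0.5 and 4 h. Untreated controls keep their balance on the rod for a prolonged time. The minimum dose causing impairment was recorded.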

Rattus norvegicus [4] = test: Anticonvulsant activity in Sprague-Dawley albino rat assessed as protection against maximal electroshock at 30 mg/kg, po after 0.25 hrs; format: functional; how it was run: as §1
Rattus norvegicus [5] = test: Anticonvulsant activity in Sprague-Dawley albino rat assessed as protection against maximal electroshock at 30 mg/kg, po after 0.5 hrs; format: functional; how it was run: as §1
Rattus norvegicus [6] = test: Neurotoxicity in Sprague-Dawley albino rat assessed as motor impairment at 30 mg/kg, po by rotarod test; format: toxicity, organism-based; set-up: dose 30 mg/kg, route oral; conditions: in vivo
How it was run: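 Male Sprague-Dawley rats in groups of four were given 30 mg/kg orally in 0.5% methylcellulose/water. Motor impairment was then assessed on the standardized minimal motor impairment rotorod test.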

Mus musculus [7] = test: Anticonvulsant activity in ip dosed CF1 albino mouse assessed as protection against maximal electroshock after 4 hrs; format: functional; conditions: read-out: MED; how it was run: as §2
Rattus norvegicus [8] = test: Anticonvulsant activity in Sprague-Dawley albino rat assessed as protection against maximal electroshock at 30 mg/kg, po after 1 hr; format: functional; how it was run: as §1
Mus musculus [9] = test: Anticonvulsant activity in CF1 albino mouse assessed as protection against subcutaneous pentylenetetrazole-induced seizures at 300 mg/kg, ip after 4 hrs; format: functional, organism-based; set-up: dose 300 mg/kg
How it was run: (§4)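 Male CF-1 mice in groups of eight were dosed i.p. at 30, 100 or 300 mg/kg in 0.5% methylcellulose/water. At 0.5 and 4 h, pentylenetetrazole 85 mg/kg (CD97 dose) was given s.c. This dose produces clonic seizures lasting at least 5 s. The minimum protective dose was recorded, with a top dose of 300 mg/kg.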

Mus musculus [10] = test: Neurotoxicity in CF1 albino mouse assessed as motor impairment at 300 mg/kg, ip after 0.5 hrs by rotarod test; format: toxicity, organism-based; set-up: dose 300 mg/kg, route intraperitoneal; conditions: in vivo; how it was run: as §3
Mus musculus [11] = test: Anticonvulsant activity in CF1 albino mouse assessed as protection against subcutaneous pentylenetetrazole-induced seizures at 300 mg/kg, ip after 0.5 hrs; format: functional, organism-based; set-up: dose 300 mg/kg; how it was run: as §4
Mus musculus [12] = test: Anticonvulsant activity in ip dosed CF1 albino mouse assessed as protection against maximal electroshock after 0.5 hrs; format: functional; conditions: read-out: MED; how it was run: as §2
Rattus norvegicus [13] = test: Anticonvulsant activity in Sprague-Dawley albino rat assessed as protection against maximal electroshock at 30 mg/kg, po after 4 hrs; format: functional; how it was run: as §1
Mus musculus [14] = test: Anticonvulsant activity in CF1 albino mouse assessed as protection against maximal electroshock at 300 mg/kg, ip after 4 hrs; format: functional, organism-based; set-up: dose 300 mg/kg; how it was run: as §2
Mus musculus [15] = test: Anticonvulsant activity in CF1 albino mouse assessed as protection against maximal electroshock at 300 mg/kg, ip after 0.5 hrs; format: functional, organism-based; set-up: dose 300 mg/kg; how it was run: as §2
Mus musculus [16] = test: Neurotoxicity in ip dosed CF1 albino mouse assessed as minimum dose required to cause tremors after 0.5 hrs by rotarod test; format: toxicity, organism-based; conditions: in vivo
Mus musculus [17] = test: Anticonvulsant activity in ip dosed CF1 albino mouse assessed as protection against subcutaneous pentylenetetrazole-induced after 4 hrs; format: functional; conditions: read-out: MED; how it was run: as §4
Mus musculus [18] = test: Neurotoxicity in ip dosed CF1 albino mouse assessed as minimum dose required to cause motor impairment after 0.5 hrs by rotarod test; format: toxicity, organism-based; conditions: in vivo; how it was run: as §3
Mus musculus [19] = test: Neurotoxicity in ip dosed CF1 albino mouse assessed as minimum dose required to cause motor impairment after 4 hrs by rotarod test; format: toxicity, organism-based; conditions: in vivo; how it was run: as §3
Mus musculus [20] = test: Anticonvulsant activity in ip dosed CF1 albino mouse assessed as protection against subcutaneous pentylenetetrazole-induced after 0.5 hrs; format: functional; conditions: read-out: MED; how it was run: as §4
Mus musculus [21] = test: Neurotoxicity in CF1 albino mouse assessed as unable to grasp rotarod at 300 mg/kg, ip after 4 hrs by rotarod test; format: toxicity, organism-based; set-up: dose 300 mg/kg, route intraperitoneal; conditions: in vivo; how it was run: as §3
Mus musculus [22] = test: Neurotoxicity in CF1 albino mouse assessed as unable to grasp rotarod at 300 mg/kg, ip after 0.5 hrs by rotarod test; format: toxicity, organism-based; set-up: dose 300 mg/kg, route intraperitoneal; conditions: in vivo; how it was run: as §3
Rattus norvegicus [23] = test: Anticonvulsant activity in po dosed rat assessed as protection against maximal electroshock; format: functional

Compound	Activity (Mus musculus [3])	minimal effective dose (Mus musculus [7])	Activity (Mus musculus [9])	Activity (Mus musculus [10])	Activity (Mus musculus [11])	minimal effective dose (Mus musculus [12])	Activity (Mus musculus [14])	Activity (Mus musculus [15])	MTC (Mus musculus [18])	further results
O=C(CN1C(=O)C2CCCCC2C1=O)N1CCN(c2ccc(F)cc2)CC1 (stereo not given)	Non-toxic	300 mg/kg	inactive	Non-toxic	inactive	300 mg/kg				Activity (Rattus norvegicus [1]): 0%; Activity (Mus musculus [2]): Active; Activity (Rattus norvegicus [4]): 0%; Activity (Rattus norvegicus [5]): 50%; Activity (Rattus norvegicus [6]): Non-toxic; Activity (Rattus norvegicus [8]): 25%; Activity (Rattus norvegicus [13]): 0%
O=C(CN1C(=O)c2ccccc2C1=O)N1CCN(c2ccc(Cl)cc2)CC1	Non-toxic	100 mg/kg	inactive	Non-toxic	inactive	100 mg/kg				Activity (Rattus norvegicus [1]): 0%; Activity (Rattus norvegicus [4]): 0%; Activity (Rattus norvegicus [5]): 0%; Activity (Rattus norvegicus [6]): Non-toxic; Activity (Rattus norvegicus [8]): 0%; Activity (Rattus norvegicus [13]): 50%
O=C(CN1C(=O)C2CCCCC2C1=O)N1CCN(c2cccc(Cl)c2Cl)CC1 (stereo not given)	Non-toxic		inactive		inactive		inactive	inactive		Activity (Mus musculus [16]): Toxic
O=C(CN1C(=O)c2ccccc2C1=O)N1CCN(c2ccc(F)cc2)CC1		100 mg/kg				30 mg/kg			300 mg/kg	Activity (Rattus norvegicus [1]): 100%; Activity (Rattus norvegicus [4]): 25%; minimal effective dose (Mus musculus [17]): 300 mg/kg; Activity (Rattus norvegicus [5]): 50%; Activity (Rattus norvegicus [6]): Non-toxic; Activity (Rattus norvegicus [8]): 50%; MTC (Mus musculus [19]): 300 mg/kg; minimal effective dose (Mus musculus [20]): 300 mg/kg; Activity (Rattus norvegicus [13]): 100%
O=C1NC(=O)C(c2ccccc2)(c2ccccc2)N1 [PHENYTOIN]		30 mg/kg	inactive		inactive	30 mg/kg			100 mg/kg	Activity (Rattus norvegicus [1]): 75%; Activity (Rattus norvegicus [4]): 25%; Activity (Rattus norvegicus [5]): 100%; Activity (Rattus norvegicus [6]): Non-toxic; Activity (Rattus norvegicus [8]): 75%; MTC (Mus musculus [19]): 100 mg/kg; Activity (Rattus norvegicus [13]): 75%
NC(=O)N1c2ccccc2C=Cc2ccccc21 [CARBAMAZEPINE]		100 mg/kg				30 mg/kg			100 mg/kg	minimal effective dose (Mus musculus [17]): 300 mg/kg; MTC (Mus musculus [19]): 300 mg/kg; minimal effective dose (Mus musculus [20]): 100 mg/kg
O=C(CN1C(=O)c2ccccc2C1=O)N1CCOCC1		100 mg/kg	inactive		inactive	100 mg/kg				Activity (Mus musculus [21]): Toxic; Activity (Mus musculus [22]): Toxic
CCC1(C)CC(=O)NC1=O (stereo not given) [ETHOSUXIMIDE]	Non-toxic			Non-toxic			inactive	inactive		minimal effective dose (Mus musculus [17]): 300 mg/kg; minimal effective dose (Mus musculus [20]): 100 mg/kg
O=C(CN1C(=O)c2ccccc2C1=O)N1CCN(c2ccccc2F)CC1	Non-toxic		inactive	Non-toxic		300 mg/kg	inactive			minimal effective dose (Mus musculus [20]): 300 mg/kg
O=C1CC2(CCc3ccccc3C2)C(=O)N1CN1CCN(c2cccc(C(F)(F)F)c2)CC1 (stereo not given)										ED50 (Rattus norvegicus [23]): 9 mg/kg
O=C(CN1C(=O)C2C3C=CC(C3)C2C1=O)N1CCN(c2ccc(F)cc2)CC1 (stereo not given)		100 mg/kg	inactive		inactive	100 mg/kg			300 mg/kg	Activity (Mus musculus [21]): Toxic
Nc1ccc(N2C(=O)c3ccccc3C2=O)c(Cl)c1										ED50 (Rattus norvegicus [23]): 5.7 mg/kg
O=C(CN1C(=O)C2CCCCC2C1=O)N1CCN(Cc2ccccc2)CC1 (stereo not given)	Non-toxic		inactive		inactive		inactive	inactive	300 mg/kg	
O=C(CN1C(=O)C2CCCCC2C1=O)N1CCOCC1 (stereo not given)	Non-toxic				inactive		inactive	inactive	300 mg/kg	minimal effective dose (Mus musculus [17]): 300 mg/kg
O=C(CN1C(=O)C2CCCCC2C1=O)N1CCN(c2ccc(Cl)cc2)CC1 (stereo not given)	Non-toxic	300 mg/kg	inactive	Non-toxic	inactive			inactive		
